Test results from ChEMBL document CHEMBL4477233, “Discovery of novel TAOK2 inhibitor scaffolds from high-throughput screening” (Bioorg Med Chem Lett, 2016).
Active and inactive are the calls of the source. The calls are words filed in the database; no cut-off is given here.

Target: T1, Serine/threonine-protein kinase TAO2 (Rattus norvegicus) (UniProt Q9JLS3)
T1 sequence (whole entry): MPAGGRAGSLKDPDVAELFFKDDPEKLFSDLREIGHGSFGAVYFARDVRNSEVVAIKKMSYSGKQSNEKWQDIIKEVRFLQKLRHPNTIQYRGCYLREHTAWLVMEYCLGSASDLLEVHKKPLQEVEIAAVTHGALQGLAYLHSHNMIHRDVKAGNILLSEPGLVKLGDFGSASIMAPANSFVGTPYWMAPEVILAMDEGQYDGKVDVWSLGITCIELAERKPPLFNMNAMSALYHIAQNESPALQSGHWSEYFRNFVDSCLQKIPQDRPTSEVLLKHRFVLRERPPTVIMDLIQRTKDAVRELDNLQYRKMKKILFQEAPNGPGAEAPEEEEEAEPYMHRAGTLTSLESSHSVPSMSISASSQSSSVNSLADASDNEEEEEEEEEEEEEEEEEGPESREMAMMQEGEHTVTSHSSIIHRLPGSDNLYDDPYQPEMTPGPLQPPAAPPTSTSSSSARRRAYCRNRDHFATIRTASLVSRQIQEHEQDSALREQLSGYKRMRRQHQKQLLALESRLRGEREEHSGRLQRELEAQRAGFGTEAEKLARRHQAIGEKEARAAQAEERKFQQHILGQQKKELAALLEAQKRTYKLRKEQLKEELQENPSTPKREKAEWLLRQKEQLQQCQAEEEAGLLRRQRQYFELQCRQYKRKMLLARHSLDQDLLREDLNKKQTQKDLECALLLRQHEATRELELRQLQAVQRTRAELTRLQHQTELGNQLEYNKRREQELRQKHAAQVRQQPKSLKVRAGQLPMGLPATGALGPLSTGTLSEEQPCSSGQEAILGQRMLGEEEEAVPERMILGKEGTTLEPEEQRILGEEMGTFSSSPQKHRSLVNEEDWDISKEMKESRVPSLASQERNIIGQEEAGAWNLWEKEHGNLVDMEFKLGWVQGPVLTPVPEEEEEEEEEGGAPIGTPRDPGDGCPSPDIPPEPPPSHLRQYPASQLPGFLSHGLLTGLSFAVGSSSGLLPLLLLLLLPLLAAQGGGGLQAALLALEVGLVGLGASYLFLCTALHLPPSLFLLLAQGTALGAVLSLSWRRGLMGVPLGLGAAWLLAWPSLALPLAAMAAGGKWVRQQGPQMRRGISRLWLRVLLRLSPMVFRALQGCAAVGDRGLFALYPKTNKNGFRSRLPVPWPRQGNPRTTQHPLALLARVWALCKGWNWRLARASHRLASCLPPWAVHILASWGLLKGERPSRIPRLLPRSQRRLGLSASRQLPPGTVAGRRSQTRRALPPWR
Assay: Binding affinity to rat TAOK2 (1 to 320 residues) expressed in Baculovirus/insect cell expression system assessed as change in melting temperature at 1 uM by SYPRO orange dye-based DSF analysis
Procedure, shortened: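 Differential scanning fluorimetry: each compound's melting-temperature shift (ΔTm, °C) was measured on the kinase protein. Compounds giving a TAOK2 ΔTm above 0.5 °C were also run against p38 and ASK1. Selectivity (ΔΔTm) was taken as the TAOK2 ΔTm minus the p38 or ASK1 ΔTm.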

SMILES | ΔTm
COc1ccc(O)c(/C=C2/SC(=S)NC2=O)c1 | -0.2 °C
Cc1cccc(NC(=S)N/N=C/c2c[nH]c3ccccc23)c1 | 0.5 °C
O=C(Nc1cccc(-c2nc3ccccc3c(=O)o2)c1)c1ccccc1Br | -0.6 °C

Target: T2, Serine/threonine-protein kinase TAO2 (Homo sapiens) (UniProt Q9UL54)
T2 sequence (whole entry): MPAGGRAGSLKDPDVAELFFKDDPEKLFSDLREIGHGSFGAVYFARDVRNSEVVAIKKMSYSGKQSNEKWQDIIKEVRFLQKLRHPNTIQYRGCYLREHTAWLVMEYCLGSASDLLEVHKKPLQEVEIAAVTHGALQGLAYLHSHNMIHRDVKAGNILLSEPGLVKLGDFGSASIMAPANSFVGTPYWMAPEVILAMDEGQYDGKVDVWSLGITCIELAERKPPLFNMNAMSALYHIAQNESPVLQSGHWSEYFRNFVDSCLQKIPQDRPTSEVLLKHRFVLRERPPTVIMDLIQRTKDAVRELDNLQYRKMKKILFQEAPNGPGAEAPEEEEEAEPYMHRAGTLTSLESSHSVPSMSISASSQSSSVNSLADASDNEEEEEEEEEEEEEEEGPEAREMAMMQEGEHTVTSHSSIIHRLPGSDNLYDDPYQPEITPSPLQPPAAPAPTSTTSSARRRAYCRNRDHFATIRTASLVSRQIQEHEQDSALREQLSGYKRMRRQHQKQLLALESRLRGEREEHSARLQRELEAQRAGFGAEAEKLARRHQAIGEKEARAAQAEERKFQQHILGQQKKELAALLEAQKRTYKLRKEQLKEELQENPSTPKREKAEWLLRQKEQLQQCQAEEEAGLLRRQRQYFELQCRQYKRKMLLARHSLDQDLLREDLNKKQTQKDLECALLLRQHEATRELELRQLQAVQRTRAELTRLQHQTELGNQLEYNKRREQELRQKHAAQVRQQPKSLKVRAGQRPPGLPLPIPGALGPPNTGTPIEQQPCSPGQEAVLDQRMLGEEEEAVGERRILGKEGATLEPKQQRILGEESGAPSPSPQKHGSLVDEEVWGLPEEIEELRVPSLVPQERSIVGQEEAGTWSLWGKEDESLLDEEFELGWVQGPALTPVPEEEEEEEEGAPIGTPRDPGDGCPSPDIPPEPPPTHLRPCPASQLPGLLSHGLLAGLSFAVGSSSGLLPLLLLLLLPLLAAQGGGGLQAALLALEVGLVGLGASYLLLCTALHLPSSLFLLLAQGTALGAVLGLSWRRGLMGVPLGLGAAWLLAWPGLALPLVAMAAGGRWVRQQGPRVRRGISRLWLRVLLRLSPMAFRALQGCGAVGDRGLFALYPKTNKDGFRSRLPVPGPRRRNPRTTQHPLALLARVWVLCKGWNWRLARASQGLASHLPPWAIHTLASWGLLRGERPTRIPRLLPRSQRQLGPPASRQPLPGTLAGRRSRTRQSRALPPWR
Assay: Inhibition of TAOK2 in human U2OS cells assessed as inhibition of cellular autophagy measured as GFP-LC3 accumulation at 50 uM after 24 hrs by flow cytometric analysis
Type: cell-based
Procedure, shortened: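 U2OS cells stably expressing GFP–LC3 were exposed to compound at 50 µM in the medium for 24 h. GFP fluorescence was read by flow cytometry. The median value from 20,000 cells per condition was normalized to DMSO vehicle within each experiment. Data are mean + SD of >2 independent experiments, compared with vehicle by unpaired t test.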

SMILES | inhibition
COc1ccc(O)c(/C=C2/SC(=S)NC2=O)c1 | Active
CO/C1=C\C(C)=C\[C@@H](C)[C@@H](O)[C@@H](C)C/C(C)=C/C=C/[C@H](OC)[C@@H]([C@@H](C)[C@@H](O)[C@H](C)[C@@]2(O)C[C@@H](O)[C@H](C)[C@@H](C(C)C)O2)OC1=O | Active
O=C(Nc1cccc(-c2nc3ccccc3c(=O)o2)c1)c1ccccc1Br | Active

Target: T3, Serine/threonine-protein kinase TAO2 (Rattus norvegicus, UniProt Q9JLS3)
T3 sequence (Q9JLS3 whole entry): T1 sequence (whole entry)
Assay: Inhibition of rat TAOK2 (1 to 320 residues) expressed in Baculovirus/insect cell expression system assessed as remaining activity using MBP as substrate and [32P]ATP measured after 10 mins by Kinase-Glo assay

SMILES | IC50
CC(=O)Nc1nc(C)c(-c2csc(Nc3ccccc3C)n2)s1 | 1800 nM
CCC(=O)Nc1nc(C)c(-c2csc(Nc3cccc([N+](=O)[O-])c3)n2)s1 | 1000 nM
CC(=O)Nc1nc(C)c(-c2csc(Nc3ccc(O)cc3)n2)s1 | 3800 nM
CCC(=O)Nc1nc(C)c(-c2csc(Nc3ccc([N+](=O)[O-])cc3)n2)s1 | 1000 nM
CC(=O)Nc1nc(C)c(-c2csc(Nc3ccccc3)n2)s1 | 1100 nM
CC(=O)Nc1nc(C)c(-c2csc(Nc3ccc([N+](=O)[O-])cc3)n2)s1 | 10000 nM
COc1ccc(O)c(/C=C2/SC(=S)NC2=O)c1 | 3000 nM
Cc1nc(N)sc1-c1csc(Nc2cccc([N+](=O)[O-])c2)n1 | 1700 nM
CCC(=O)Nc1nc(C)c(-c2csc(Nc3ccc(N(CC)CC)cc3)n2)s1 | 2700 nM
Cc1cccc(NC(=S)N/N=C/c2c[nH]c3ccccc23)c1 | 1000 nM
COc1ccc(Cl)cc1Nc1nc(-c2sc(N)nc2C)cs1 | 1000 to 1500 nM
CCC(=O)Nc1nc(C)c(-c2csc(Nc3cccc(C(=O)O)c3)n2)s1 | 1700 nM
Cc1nc(N)sc1-c1csc(Nc2cccc(Cl)c2)n1 | 3100 nM
CN1c2ccc(S(C)(=O)=O)cc2SC1NC(=O)CC1CCC(Br)CC1 (stereo not drawn) | 1400 nM
CC(=O)Nc1nc(C)c(-c2csc(Nc3cccc([N+](=O)[O-])c3)n2)s1 | 10100 nM
CC(=O)Nc1nc(C)c(-c2csc(Nc3cccc(C(=O)O)c3)n2)s1 | 1300 nM
CN1c2ccc(S(C)(=O)=O)cc2SC1NC(=O)c1ccc(C(=O)c2ccccc2)cc1 (stereo not drawn) | 1000 nM
CCC(=O)Nc1nc(C)c(-c2csc(Nc3ccc(N(C)C)cc3)n2)s1 | 1200 nM
CN1c2ccc(S(C)(=O)=O)cc2SC1NC(=O)CCCc1ccccc1 (stereo not drawn) | 1700 nM
CN1c2ccc(S(C)(=O)=O)cc2SC1NC(=O)CCCOC1CCCCC1 (stereo not drawn) | 1900 nM
COc1ccc(Cl)cc1Nc1nc(-c2sc(NC(C)=O)nc2C)cs1 | 1100 nM
CCOc1ccccc1Nc1nc(-c2sc(NC(=O)CC)nc2C)cs1 | 600 nM
CCC(=O)Nc1nc(C)c(-c2csc(Nc3cc(Cl)ccc3C)n2)s1 | 1600 nM

SMILES | IC50
CC(=O)Nc1nc(C)c(-c2csc(Nc3ccc(C)cc3)n2)s1 | 1100 nM
Cc1cccc(Nc2nc(-c3sc(N)nc3C)cs2)c1 | 1700 nM
O=C(Nc1cccc(-c2nc3ccccc3c(=O)o2)c1)c1ccccc1Br | 4000 nM
COc1ccc(OC)c(Nc2nc(-c3sc(N)nc3C)cs2)c1 | 1000 nM
CCC(=O)Nc1nc(C)c(-c2csc(Nc3ccccc3OC)n2)s1 | 1400 nM
CCOc1ccccc1Nc1nc(-c2sc(NC(C)=O)nc2C)cs1 | 1600 nM
CC(=O)Nc1nc(C)c(-c2csc(Nc3cccc(C)c3)n2)s1 | 900 nM
CCC(=O)Nc1nc(C)c(-c2csc(Nc3ccc(O)cc3)n2)s1 | 1600 nM
O=C(NCCSCc1ccccc1)c1ccc2c(=O)n(C3CCCCC3)c(=S)[nH]c2c1 | 1900 nM
CN1c2ccc(S(C)(=O)=O)cc2SC1NC(=O)/C=C/c1ccc(F)cc1 (stereo not drawn) | 800 nM
COc1ccccc1Nc1nc(-c2sc(NC(C)=O)nc2C)cs1 | 2100 nM
CC(=O)Nc1nc(C)c(-c2csc(Nc3cccc(C(C)=O)c3)n2)s1 | 12000 nM
CCC(=O)Nc1nc(C)c(-c2csc(Nc3ccc(S(N)(=O)=O)cc3)n2)s1 | 1000 nM
CCC(=O)Nc1nc(C)c(-c2csc(Nc3ccc(NC(C)=O)cc3)n2)s1 | 1900 nM
CC(=O)c1cccc(Nc2nc(-c3sc(N)nc3C)cs2)c1 | 1400 nM
O=C(NCC1COc2ccccc2O1)c1ccc2c(=O)n(Cc3ccco3)c(=S)[nH]c2c1 (stereo not drawn) | 600 nM
CCN(CC)c1ccc(Nc2nc(-c3sc(NC(C)=O)nc3C)cs2)cc1 | 1700 nM
CC(=O)Nc1nc(C)c(-c2csc(Nc3ccc(Br)cc3)n2)s1 | 1000 nM
Cc1nc(NC(=O)c2ccccc2)sc1-c1csc(Nc2ccc(S(N)(=O)=O)cc2)n1 | 800 nM
Cc1nc(N)sc1-c1csc(Nc2cccc(O)c2)n1 | 1400 nM
Cc1nc(N)sc1-c1csc(Nc2ccc([N+](=O)[O-])cc2)n1 | 1000 nM
CCC(=O)Nc1nc(C)c(-c2csc(Nc3cccc(O)c3)n2)s1 | 1000 nM
Cc1nc(N)sc1-c1csc(Nc2ccc(S(N)(=O)=O)cc2)n1 | 1400 nM

Target: T2, Serine/threonine-protein kinase TAO2 (Homo sapiens)
Assay: Inhibition of TAOK2 in human U2OS cells assessed as inhibition of cellular autophagy measured as P62 accumulation at 50 uM after 24 hrs by western blot analysis
Type: cell-based
Procedure, shortened: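 GFP–LC3-expressing U2OS cells were treated for 24 h with compound at 50 µM or with DMSO alone. p62 (SQSTM1) abundance was then assessed by Western blotting as a readout of autophagic degradation.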

SMILES | inhibition
O=C(Nc1cccc(-c2nc3ccccc3c(=O)o2)c1)c1ccccc1Br | Active
